Results taken from ChEMBL document CHEMBL3751835, “Discovery of the imidazole-derived GPR40 agonist AM-3189” (Bioorg Med Chem Lett, 2016).
The source made the active and inactive calls. No cut-off for these calls is given here.

Tests used:
[1] = biological target: T1, Free fatty acid receptor 1 (Homo sapiens, UniProt O14842); test: Partial agonist activity at human GPR40 expressed in CHO cells measured over 20 secs interval by luminometric analysis in presence of 100% human serum; type: cell-based
T1 sequence (O14842 whole entry): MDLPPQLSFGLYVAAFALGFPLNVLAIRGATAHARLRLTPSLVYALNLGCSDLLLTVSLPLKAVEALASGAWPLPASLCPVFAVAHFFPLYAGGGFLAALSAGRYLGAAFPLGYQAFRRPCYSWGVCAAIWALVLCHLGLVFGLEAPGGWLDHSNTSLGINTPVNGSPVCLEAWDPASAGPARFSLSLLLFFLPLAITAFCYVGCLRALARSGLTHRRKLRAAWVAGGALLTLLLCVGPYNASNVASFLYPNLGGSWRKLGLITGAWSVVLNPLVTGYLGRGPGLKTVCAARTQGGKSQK
How it was run: (§1)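 Aequorin chemiluminescence read-out of calcium flux in a CHO line stably transfected with human GPR40, giving EC50. Run in buffer containing 0.01% human serum albumin, or in 100% human serum to test activity with plasma proteins present.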

[2] = biological target: T1, Free fatty acid receptor 1; test: Partial agonist activity at human GPR40 expressed in CHO cells measured over 20 secs interval by luminometric analysis in presence of 0.01% human serum albumin; type: cell-based; how it was run: as §1
[3] = biological target: T1, Free fatty acid receptor 1; test: Partial agonist activity at human GPR40 expressed in CHO cells measured over 20 secs interval by luminometric analysis; type: cell-based
[4] = biological target: T1, Free fatty acid receptor 1; test: Potency index , ratio of EC50 for AMG837 to EC50 for test compound for partial agonist activity at human GPR40 expressed in CHO cells measured over 20 secs interval by luminometric analysis in presence of 0.01% human serum albumin; type: cell-based
Mus musculus = test: Reduction of blood glucose AUC in human islet transplanted nude chimeric mouse at 100 ug/kg administered 1 hr prior to glucose challenge by OGTT; type: functional, organism-based
How it was run: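 Nude mice had their endogenous pancreatic β-cells ablated with streptozotocin and were rescued to euglycemia by human islets transplanted under the kidney capsule. Compound was dosed before a glucose challenge, and the glucose AUC was determined.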

Pancreatic islet = test: Induction of insulin release in human pancreatic islets; type: functional

| EC50 [1] [µM] | EC50 [2] [nM] | Structure (SMILES) | other results |
| --- | --- | --- | --- |
| 23 | 240 | Cc1cc(Cl)ccc1-c1cccc(COc2ccc([C@H](CC(=O)O)c3nccn3C)cc2)c1C | – |
| 9.8 | 97 | Cc1cc(Cl)ccc1-c1cc(COc2ccc([C@H](CC(=O)O)c3nccn3C)cc2)ccc1C | – |
| – | – | O=C(O)CC(c1ccc(OCc2cccc(-c3ccc(C(F)(F)F)cc3)c2)cc1)c1cccnc1 (racemic) | EC50 [3]: 400 nM |
| – | – | Cn1ccnc1C(CC(=O)O)c1ccc(OCc2cccc(-c3ccc(C(F)(F)F)cc3)c2)cc1 (racemic) | EC50 [3]: 130 nM |
| 89 | 43 | Cc1ccccc1-c1cccc(COc2ccc([C@H](CC(=O)O)c3nccn3C)cc2)c1 | Ratio EC50 [4]: 2 |
| 30 | 69 | Cn1ccnc1[C@@H](CC(=O)O)c1ccc(OCc2cccc(-c3ccc(Cl)cc3Cl)c2)cc1 | – |
| – | 690 | Cn1ccnc1[C@@H](CC(=O)O)c1ccc(OCc2cccc(-c3ccccc3C#N)c2)cc1 | – |
| – | – | O=C(O)CC(c1ccccc1)c1ccc(OCc2cccc(-c3ccc(C(F)(F)F)cc3)c2)cc1 (racemic) | EC50 [3]: 330 nM |
| 42 | 36 | Cc1ccc(F)cc1-c1cccc(COc2ccc([C@H](CC(=O)O)c3nccn3C)cc2)c1 | – |
| – | – | O=C(O)CC(c1ccc(OCc2cccc(-c3ccc(C(F)(F)F)cc3)c2)cc1)c1ccccn1 (racemic) | EC50 [3]: 330 nM |
| – | 440 | COc1ccc(-c2cccc(COc3ccc([C@H](CC(=O)O)c4nccn4C)cc3)c2)cc1 | – |
| – | – | O=C(O)CC(c1ccncc1)c1ccc(OCc2cccc(-c3ccc(C(F)(F)F)cc3)c2)cc1 (racemic) | EC50 [3]: 190 nM |
| – | 410 | COc1ccccc1-c1cccc(COc2ccc([C@H](CC(=O)O)c3nccn3C)cc2)c1 | – |
| 21 | 59 | Cc1cc(F)ccc1-c1cccc(COc2ccc([C@H](CC(=O)O)c3nccn3C)cc2)c1 | – |
| – | 23000 | Cn1ccnc1[C@@H](CC(=O)O)c1ccc(OCc2cccc(-c3ccccc3S(C)(=O)=O)c2)cc1 | – |
| – | 750 | COc1cccc(-c2cccc(COc3ccc([C@H](CC(=O)O)c4nccn4C)cc3)c2)c1 | – |
| – | – | CC[C@H](C)[C@H](NC(=O)[C@H](Cc1ccccc1)NC(=O)[C@H](CCC(=O)O)NC(=O)[C@H](CCCCN)NC(=O)[C@H](C)NC(=O)[C@H](C)NC(=O)[C@H](CCC(=O)O)NC(=O)CNC(=O)[C@H](CCC(=O)O)NC(=O)[C@H](CC(C)C)NC(=O)[C@H](Cc1ccc(O)cc1)NC(=O)[C@H](CO)NC(=O)[C@H](CO)NC(=O)[C@@H](NC(=O)[C@H](CC(=O)O)NC(=O)[C@H](CO)NC(=O)[C@@H](NC(=O)[C@H](Cc1ccccc1)NC(=O)[C@@H](NC(=O)CNC(=O)[C@H](CCC(=O)O)NC(=O)[C@H](C)NC(=O)[C@@H](N)Cc1cnc[nH]1)[C@@H](C)O)[C@@H](C)O)C(C)C)C(=O)N[C@@H](C)C(=O)N[C@@H](Cc1c[nH]c2ccccc12)C(=O)N[C@@H](CC(C)C)C(=O)N[C@H](C(=O)N[C@@H](CCCCN)C(=O)NCC(=O)N[C@@H](CCCNC(=N)N)C(=O)NCC(=O)O)C(C)C | Activity (Mus musculus): Active |
| 56 | 43 | Cn1ccnc1[C@@H](CC(=O)O)c1ccc(OCc2cccc(-c3ccccc3Cl)c2)cc1 | Ratio EC50 [4]: 2 |
| – | – | O=C(O)CC(c1ccc(OCc2cccc(-c3ccc(C(F)(F)F)cc3)c2)cc1)c1nccs1 (racemic) | EC50 [3]: 120 nM |
| 22 | 61 | Cc1c(Cl)cccc1-c1cccc(COc2ccc([C@H](CC(=O)O)c3nccn3C)cc2)c1 | – |
| – | – | CC#C[C@@H](CC(=O)O)c1ccc(OCc2cccc(-c3ccc(C(F)(F)F)cc3)c2)cc1 | Activity (Pancreatic islet): Active |
| – | – | O=C(O)CC(c1ccc(OCc2cccc(-c3ccc(C(F)(F)F)cc3)c2)cc1)c1cccs1 (racemic) | EC50 [3]: 190 nM |
| 65 | 48 | CCc1ccccc1-c1cccc(COc2ccc([C@H](CC(=O)O)c3nccn3C)cc2)c1 | – |
| 61 | 112 | Cn1ccnc1[C@@H](CC(=O)O)c1ccc(OCc2cccc(-c3ccccc3OC(F)(F)F)c2)cc1 | – |
| 29 | 58 | Cc1cccc(C)c1-c1cccc(COc2ccc([C@H](CC(=O)O)c3nccn3C)cc2)c1 | – |
